# Most compounds without a hit are left out; they make up all but 3.1% or so of the library.
# Hep lipid drop: modulators of hepatic lipid droplet formation; AML12 mouse hepatocytes, oleate lipid droplets, BODIPY imaging; hit rate 0.4% among 240,000; inhibition, % at 6.5 µM; AID 1656;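 active = lipid droplet intensity inhibited by at least 50%, with more than 500 cells counted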
#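 Assay system: AML12 mouse liver cells | Compound dosing: One dose, 6.5 µM compound | Read-out basis: Droplet intensity reduction, % inhibition | Measured by: Fluorescence imaging, 20x objective, two fields per well | Schedule: Overnight treatment with compound plus oleate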
# V-ATPase pHluor: yeast V-ATPase proton transport regulation by pHLuorin; S. cerevisiae, pHLuorin cytosolic pH fluorescence; response, % at 10 µM; hit rate 0.37% among 350,000; in the data active = response mostly above about 7.3%, no sharp cut-off; inactive = mostly below about 5.4%; note: actives read high
# ADAM10 inh: inhibits human ADAM10 | O14672 | recombinant ADAM10, EDANS/DABCYL FRET peptide cleavage, 3 h | inhibition, % at 7 µM | hit rate 0.62% among 370,000 | AID 720582;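 active = inhibition above a per-campaign cutoff equal to the mean of compounds falling between control-based bounds plus 3 SD, cut at about 20% in these data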
# MPTP inh: blocks calcium-induced mitochondrial swelling. inhibition, % at 10 µM. isolated mouse mitochondria, Ca2+ swelling absorbance, 30 min. hit rate 1.4% among 360,000. AID 602449;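 active = inhibition of 50% or more, scaled per plate between neutral and stimulator controls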
# aDG glyco up: increases alpha dystroglycan glycosylation. hit rate 0.22% among 360,000. activation, % at 10 µM. Pro5-aDG cells, alpha-DG glycosylation AlphaScreen (IIH6); 0% Pro5, 100% B10-LARGE cell signal;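 active = activation of at least 8% versus controls, or a plate z-score of at least 8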;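 note: Pro5 are CHO cells carrying HIG-tagged alpha-DG that lacks glycosylation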
# ADAM17 inh: inhibits human ADAM17; inhibition, % at 6.95 µM; hit rate 0.83% among 370,000; P78536; AID 720648; recombinant ADAM17, EDANS/DABCYL FRET peptide cleavage;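 active = inhibition above the mean of compounds lying between control limits plus 3 SD, set per campaign, cut at about 8.5% in these data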
# Target sequence (P78536 215-824 limits assumed): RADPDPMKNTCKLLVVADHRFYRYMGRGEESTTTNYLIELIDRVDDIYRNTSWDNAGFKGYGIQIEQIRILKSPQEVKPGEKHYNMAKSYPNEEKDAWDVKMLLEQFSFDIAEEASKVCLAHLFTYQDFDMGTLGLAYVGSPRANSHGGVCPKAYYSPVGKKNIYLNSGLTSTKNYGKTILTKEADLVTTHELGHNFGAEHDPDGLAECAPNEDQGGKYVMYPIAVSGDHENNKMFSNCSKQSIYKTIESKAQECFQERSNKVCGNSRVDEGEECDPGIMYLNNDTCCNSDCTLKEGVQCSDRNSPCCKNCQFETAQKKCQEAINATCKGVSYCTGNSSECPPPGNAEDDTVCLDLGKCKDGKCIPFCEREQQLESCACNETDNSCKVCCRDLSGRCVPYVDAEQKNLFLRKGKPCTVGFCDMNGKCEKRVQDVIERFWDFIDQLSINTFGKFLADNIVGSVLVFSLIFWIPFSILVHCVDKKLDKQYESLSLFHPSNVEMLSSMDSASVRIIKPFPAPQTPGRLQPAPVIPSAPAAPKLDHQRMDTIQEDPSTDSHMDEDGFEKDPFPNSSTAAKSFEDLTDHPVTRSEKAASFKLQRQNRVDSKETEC
# Lipid drop inh: confirmation of inhibitors of hepatic lipid droplet formation | shares compounds with Hep lipid drop | AML12 mouse hepatocytes, BODIPY lipid droplet imaging; droplets induced with 100 µM oleic acid | inhibition, % at 5.2 µM | hit rate 65% among 870 | AID 463183;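 active = inhibition of lipid droplet metric at least 50%, with more than 300 cells in each of four replicates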
# AML12 tox img: toxic to AML12 mouse hepatocytes in counter-screen; shares compounds with Hep lipid drop; DAPI nuclear morphology cytotoxicity imaging; active compounds read high; cells fed 100 µM oleate overnight; z-score at 5 µM; hit rate 3% among 870; AID 463200; in the data active = z-score above about 6.3;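 note: compound exposure lasted overnight at 37 °C before fixation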
# AML12 tox conf: AML12 hepatocyte cytotoxicity, confirmed; 530 tested, under 10 active; shares compounds with Hep lipid drop; AML12 mouse hepatocyte viability, ATP luminescence; cells loaded with 100 µM oleic acid; cytotoxicity, % at 50 µM;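 active = cytotoxicity above 50% in each of four replicates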;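 note: compound exposure lasted overnight at 37 °C before the ATP read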
# Numbers stand for hits; 0 = inactive; - = no result given.
SMILES,Hep lipid drop,V-ATPase pHluor,ADAM10 inh,MPTP inh,aDG glyco up,ADAM17 inh,Lipid drop inh,AML12 tox img,others
CN(C)c1ccc(NC2=C([N+](=O)[O-])CS(=O)(=O)C2)cc1,84,0,0,0,0,0,0,0,
CC(C)C(C)NC(=O)CSc1nc2scc(-c3ccco3)c2c(=O)n1-c1ccccc1 (stereo unspecified),60,0,0,0,0,0,0,0,
CCOC(=O)c1ccc(N2C(=O)c3n[nH]c(C)c3C2c2ccc(O)cc2)cc1 (stereo unspecified),-,0,0,0,0,0,-,-,
Cc1ccc(CNC(=O)c2ccc(N3CCC4(CC3)CC(c3ccccc3)=NO4)c(N)c2)cc1,52.2,0,0,0,0,0,89.5,0,AML12 tox conf=0
Cc1ccc(-n2nc3c(=O)n(CC(=O)NC(C)CCc4ccccc4)nc(C)c3c2C)cc1 (stereo unspecified),88,0,-,0,0,-,77,0,AML12 tox conf=0
O=C(CSc1nc2ccccc2[nH]1)Nc1ccccc1F,0,0,0,0,0,0,-,-,
COc1ccc(Cn2cnc3c(N)c(C)c(C)cc32)cc1,-,0,0,0,0,0,-,-,
CC1CCN(C2(O)C(=O)Nc3ccc(Cl)cc32)CC1 (stereo unspecified),0,0,0,0,0,0,-,-,
c1nc(NCC2CCCOC2)c2cc(-c3ccc4c(c3)OCO4)ccc2n1 (stereo unspecified),-,-,0,-,-,0,-,-,
O=c1[nH]c(CSc2nnc(-c3ccccc3)n2-c2ccccc2)nc2ccccc12,62,0,0,0,0,0,0,0,
Cc1ccc(C2CCN(C(=O)Nc3ccccc3)C2)cc1 (stereo unspecified),-,0,0,0,0,0,-,-,
Cc1cccc(NC(=O)N2CCC(C(=O)c3ccc(F)cc3)CC2)c1,84,0,0,0,0,0,98,0,AML12 tox conf=0
O=C(NCCc1nc2ccccc2[nH]1)c1ccc(Br)o1,51,0,0,0,0,0,62,0,AML12 tox conf=0
c1ccc2nc(N3CCN(Cc4ccc5c(c4)OCO5)CC3)cnc2c1,50,0,0,0,0,0,0,0,
COc1ccc(Cl)cc1NC(=O)CN(C)C(=O)Cc1ccc2c(c1)CCC2,52,0,0,0,0,0,85,0,AML12 tox conf=0
COC(=O)[C@@H]1C[C@@]2(O)[C@H](O)[C@H](O)[C@H](O)C[C@H]2N1Cc1cc(F)ccc1F,50,0,0,0,0,0,0,0,
CCCCOc1ccccc1C(=O)N(Cc1ccc(C)o1)C1CCS(=O)(=O)C1 (stereo unspecified),64,0,0,0,0,0,97,0,AML12 tox conf=0
C=CCN(CC#Cc1ccccc1)CC1CC1,-,-,0,-,-,0,-,-,
C[C@H]1[C@@H](OC(=O)NC2CCCCC2)CC[C@@]23CCCN2C(=O)CCC[C@@H]13,-,-,0,-,-,0,-,-,
N#Cc1cccc(NC(=O)OC2CCC23CCC(c2ccccc2)CC3)c1 (stereo unspecified),-,-,0,-,-,0,-,-,
C[C@H](O)[C@@H]1CN2CCc3c([nH]c4cccc(-c5ccccc5)c34)[C@@H]2C[C@@H]1N(C)C(=O)C1CCCCC1,-,-,0,-,-,0,-,-,
CCSC(=O)N(CC)CC(=O)Nc1c(CC)cccc1CC,56,0,-,0,0,-,87,0,AML12 tox conf=0
CC(=O)CC[C@@H]1CC[C@]2(CCCN(C(=O)c3ccccc3)C2)O1,-,-,0,-,-,0,-,-,
CCOC(=O)c1oc2cc(O)c(CC)cc2c(=O)c1-c1cscn1,0,0,0,0,0,0,-,-,
COc1ccc(NC(=O)Nc2cccc3ccccc23)c(OC)c1,56,0,0,0,0,0,83,0,AML12 tox conf=0
SMILES,Hep lipid drop,V-ATPase pHluor,ADAM10 inh,MPTP inh,aDG glyco up,ADAM17 inh,Lipid drop inh,AML12 tox img,others
Cc1ccc(C)c(NC(=O)CSc2nc(N)c(NC(=O)c3cccs3)c(=O)[nH]2)c1,0,0,0,0,0,0,-,-,
Cc1ccc(S(=O)(=O)N2CCCCC2)cc1C(=O)N(C)CCOc1ccccc1,62,0,0,0,0,0,0,0,
CCOc1ccc(C2CC=C(C(=O)O)CN2S(=O)(=O)c2ccc(C)cc2)cc1 (stereo unspecified),-,-,0,-,-,0,-,-,
O=C(c1nn2c(C(F)(F)F)cc(-c3cccs3)nc2c1Br)N1CCCc2ccccc21,60,0,0,0,0,0,101,0,AML12 tox conf=0
C[C@@H]1COc2cc(Br)ccc2S(=O)(=O)N1Cc1cn(Cc2ccc(Br)cc2)nn1,-,-,0,-,-,0,-,-,
c1cncc(-c2nc(N3CCCCCC3)c3ccccc3n2)c1,-,0,0,0,0,0,-,-,
COc1cccc(CNS(=O)(=O)c2cc3c(cc2Br)CC(C)N3C(C)=O)c1 (stereo unspecified),-,-,0,-,-,0,-,-,
CSc1ccc(NC(=O)N2CCC(C(=O)c3ccc(F)cc3)CC2)cc1,71,0,0,0,0,0,96,0,AML12 tox conf=0
Cc1cc(C([O-])=C(C(=S)Nc2ccccc2)[n+]2ccccc2)c(C)n1-c1ccccc1,-,0,0,0,0,0,-,-,
Cc1cc(C)cc(NC(=O)N2CCC(C(=O)c3ccc(F)cc3)CC2)c1,67,0,0,0,0,0,96,0,AML12 tox conf=0
O=C(C1CCCN(S(=O)(=O)c2cccc3ccccc23)C1)N1CCN(Cc2ccccc2)CC1 (stereo unspecified),-,-,0,-,-,0,-,-,
CC(C)C[C@H](NC1(C(=O)NC2CCCCC2)CCOCC1)C(=O)NCC(c1ccccc1)c1ccccc1,-,-,0,-,-,0,-,-,
CCOc1ccc(NS(=O)(=O)c2ccc(C(=O)N3CCCCC3)cc2)cc1,57,0,0,0,0,0,87,0,AML12 tox conf=0
COc1ccc2c(c1)CN1CN(C3CCCC3)S(=O)(=O)CC21 (stereo unspecified),-,-,0,-,-,0,-,-,
COc1ccc(NC(=O)CCC(=O)Nc2cc(OC)c(NC(=O)c3cccs3)cc2OC)cc1,71,0,0,0,0,0,109,0,AML12 tox conf=0
COC(=O)[C@]12C[C@H](CC(=O)NCC3CCCCC3)C(=O)N(Cc3ccco3)C1=C[C@H](C(C)(C)C)O[C@@H]2C,-,-,0,-,-,0,-,-,
O=C(NCCc1c[nH]c2ccccc12)OCc1cn(Cc2c(F)cccc2F)nn1,-,-,0,-,-,0,-,-,
COc1ccccc1OCc1ccc(C(=O)NCc2cccnc2)o1,-,0,0,0,0,0,-,-,
CCOc1ccccc1NC(=O)CCCNC(=O)c1ccc(Cl)cc1,73,0,0,0,0,0,78,0,AML12 tox conf=0
CCOC(=O)[C@]12CCCC=C1N(CCCOC)C(=O)[C@@H]2CC(=O)NCc1ccc(C)o1,-,-,0,-,-,0,-,-,
